Common to all, as to type: functional, cell-based
In test [1] the test system is HT-1080. The test can be described thus: Induction of autophagy in human HT1080 cells assessed as upregulation of beclin 1 at 10 uM pretreated with 3MA for 1 hr prior to compound addition measured after 24 hrs by Western blotting analysis. The essentials:
(§1)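 HT1080 cells pretreated 1 h with 1 mM 3MA or 1 nM rapamycin, then 10 μM added for 24 h. Adherent and floating cells lysed in Hepes pH 7.4/Triton buffer. Equal protein on 12% SDS-PAGE and nitrocellulose, probed for beclin 1 and LC3, ECL detection. Normalized to β-actin, n = 3.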
(Immunoblotting shows a protein as a band on a membrane.)

The test system of test [2] is HT-1080. In words: Induction of apoptosis in human HT1080 cells assessed as upregulation of FAS protein expression at 10 uM pretreated with rapamycin for 1 hr prior to compound addition measured after 24 hrs by Western blotting analysis. The essentials:
(§2)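 HT1080 cells pretreated 1 h with 1 mM 3MA or 1 nM rapamycin, then co-incubated with 10 μM for 24 h. Adherent and floating cells lysed in Hepes pH 7.4/Triton buffer. 12% SDS-PAGE, nitrocellulose, antibodies against Fas, FADD, caspase-8, caspase-3, PARP and ICAD, ECL detection. Densities normalized to β-actin; n = 3.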

Test [3] has as its system HT-1080. In words: Induction of autophagy in human HT1080 cells assessed as conversion from LC31to LC32 at 10 uM pretreated with rapamycin for 1 hr prior to compound addition measured after 24 hrs by Western blotting analysis. Summed up: as §1
Test [4] relates to HT-1080. In words: Induction of apoptosis in human HT1080 cells assessed as increase in FAS protein expression at 10 uM after 6 to 24 hrs by Western blotting analysis. The essentials: (§3)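 HT1080 cells treated with 10 μM for 6, 12, 18 and 24 h. Adherent and floating cells lysed 60 min at 4 °C in Hepes pH 7.4/1% Triton X-100 buffer with phosphatase and protease inhibitors. Equal protein run on 12% SDS-PAGE, transferred to nitrocellulose, probed with specific antibodies, HRP/ECL detection. Band density normalized to β-actin; n = 3.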

Test [5] has as its system HT-1080. In words: Cytotoxicity against human HT1080 cells assessed as growth inhibition at 10 uM pretreated with z-IETD-FMK for 1 hr prior to compound addition measured after 24 hrs by MTT assay. The essentials: (§4)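 HT1080 seeded 0.8 × 10^4 cells/well. MTT 2 h at 37 °C, formazan in DMSO, A492 read. Inhibition % calculated against untreated and blank wells.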
For orientation: Tetrazolium assays rely on reduction of a dye to a coloured formazan, in cell work by metabolically active cells.

In test [6] the test system is HT-1080. The test can be described thus: Induction of apoptosis in human HT1080 cells expressing beclin 1 siRNA assessed as increase in procaspase-3 cleavage at 10 uM after 24 hrs by Western blotting analysis relative to control. The essentials: (§5)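 Beclin 1 or nonspecific siRNA transfected into HT1080 cells (5 × 10^5 seeded a day earlier; transfection mixture for 7 h at 37 °C, then normal medium, 24 h before harvest). Cells then got 10 μM for 24 h. Adherent plus floating cells lysed in Hepes pH 7.4/Triton buffer at 4 °C for 60 min. Equal protein on 12% SDS-PAGE, nitrocellulose, ECL. Bands normalized to β-actin, n = 3.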

Test [7] has as its system HT-1080. The test can be described thus: Induction of apoptosis in human HT1080 cells assessed as change in cytosolic BID expression at 10 uM after 6 to 24 hrs by Western blotting analysis. The essentials:
as §3

The subject of test [8] is HT-1080. In words: Induction of apoptosis in human HT1080 cells assessed as appearance of cleaved procaspase-9 at 10 uM after 6 to 24 hrs by Western blotting analysis. Summed up: as §3
Test [9] deals with HT-1080. In words: Induction of apoptosis in human HT1080 cells expressing beclin 1 siRNA assessed as increase in apoptotic ratio at 10 uM after 24 hrs by propidium iodide staining-based FACS flow cytometric analysis relative to control. Summed up:
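HT1080 cells transfected with beclin 1 or nonspecific siRNA (7 h at 37 °C, then 24 h in growth medium), then exposed to 10 μM for 24 h. Cells fixed in 70% ethanol at 4 °C for 18 h, washed, stained with PI 50 μg/mL plus RNase A 1 mg/mL. Apoptotic (sub-G1) fraction read by flow cytometry.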
On the technique in general: In flow cytometry, cells or beads pass a laser one at a time.

Test [10] deals with HT-1080. The test can be described thus: Induction of apoptosis in human HT1080 cells assessed as upregulation of FAS protein expression at 10 uM pretreated with 3MA for 1 hr prior to compound addition measured after 24 hrs by Western blotting analysis. Summed up: as §2
Test [11] relates to HT-1080. In words: Cytotoxicity against human HT1080 cells assessed as growth inhibition at 1 to 100 uM by MTT assay. The note with it: TDE = time-dependent effect.
Test [12] concerns HT-1080. The test can be described thus: Induction of apoptosis in human HT1080 cells assessed as appearance of membrane blebbing at 10 uM after 24 hrs by acridine orange staining-based fluorescence microscopic analysis. Summed up:
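HT1080 cells, 2 × 10^4/well, cultured 24 h, then exposed to 10 μM for 24 h. Stained with acridine orange 20 μg/mL for 15 min in the dark and examined by fluorescence microscopy at 200×.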

In test [13] the test system is HT-1080. The test can be described thus: Induction of apoptosis in human HT1080 cells assessed as procaspase-3 cleavage at 10 uM by Western blotting analysis. As to conditions: TDE = time-dependent effect.
Test [14] has as its system HT-1080. The test can be described thus: Cytotoxicity against human HT1080 cells assessed as growth inhibition at 10 uM pretreated with 3MA for 1 hr prior to compound addition measured after 24 hrs by MTT assay. Summed up: as §4
Test [15] concerns HT-1080. In words: Induction of apoptosis in human HT1080 cells assessed as increase in procaspase-8 cleavage at 10 uM pretreated with 3MA for 1 hr prior to compound addition measured after 24 hrs by Western blotting analysis. The essentials: as §2
Test [16] deals with HT-1080. In words: Induction of apoptosis in human HT1080 cells assessed as increase in apoptotic ratio at 10 uM pretreated with rapamycin for 1 hr prior to compound addition measured after 24 hrs by propidium iodide staining-based FACS flow cytometric analysis.
In test [17] the test system is U-937. In words: Cytotoxicity against human U937 cells assessed as growth inhibition after 24 hrs by MTT assay. Summed up: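 Seeded 0.8 × 10^4 cells/well, cultured 24 h, then exposed to 0, 10, 20, 40 or 80 μM for 24 h (DMSO <0.05%) in RPMI 1640 or MEM with 10% FBS. Adherent lines rinsed with PBS, given MTT 2 h at 37 °C. Suspension lines (U937, HL60) given MTT 2 h, then centrifuged. Formazan dissolved in DMSO, A492 read. Inhibition % = (control − sample)/(control − blank) × 100.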

Test [18] concerns HT-1080. The test can be described thus: Induction of apoptosis in human HT1080 cells assessed as downregulation of ICAD at 10 uM after 6 to 24 hrs by Western blotting analysis. The essentials:
as §3

The subject of test [19] is HT-1080. The test can be described thus: Induction of autophagy in human HT1080 cells at 10 uM by MDC staining-based FACS flow cytometric analysis. The note with it: TDE = time-dependent effect. Summed up: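 HT1080 cells (3 × 10^5 per flask, grown 24 h) exposed to 10 μM for 12, 24 and 36 h. Cells collected and stained with 0.05 mM MDC at 37 °C for 1 h. MDC-positive ratio measured by flow cytometry, n = 3.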

Test [20] deals with HT-1080. The test can be described thus: Cytotoxicity against human HT1080 cells assessed as growth inhibition after 24 hrs by MTT assay. As to conditions: HT-1080, 24 h.
In test [21] the test system is HT-1080. In words: Induction of apoptosis in human HT1080 cells expressing beclin 1 siRNA assessed as suppression of LC31to LC32 conversion at 10 uM after 24 hrs by Western blotting analysis relative to control. The essentials:
as §5

Activity calls are given as the source filed them. The calls are words filed in the database; no cut-off is given here.

For orientation: IC50 means the concentration that gives 50% inhibition. As to `C=C1C(=O)O[C@@H]2C[C@@]1(C)[C@@H]1C(=O)[C@]3(O)O[C@]14[C@@]2(C)OC(=O)[C@@]4(O)CC[C@H]1[C@H]3[C@H](O)C=C2CC=CC(=O)[C@@]21C` [PHYSALIN A], the outcome in [1], in test [2], in test [7], in test [8] and in test [16] was inactive. Also, the result in [3], in [4], in [6], in test [9], in [10] and in test [12] was Active. For the same compound, the outcome in [15], in [18] and in test [21] was Active. Also, the “growth inhibition (GI)” value in [5] and in [14] was “Active” in each case. For the same compound, the “growth inhibition (GI)” value is “tde” in [11] and “Dose-dependent effect” in test [17]. For the same compound, the Activity result in [13] and in test [19] was “tde” in each case. In test [20], the IC50 was 10.7 µM.

The values above are taken from ChEMBL document CHEMBL2380219, “Physalin A induces apoptotic cell death and protective autophagy in HT1080 human fibrosarcoma cells” (J Nat Prod, 2013).
